Experimental data taken from ChEMBL document CHEMBL1629645 (Antimicrob Agents Chemother, 2009).

Experiments:
[1] = AUC (0 to 24 hrs) in cage fluid of Albino guiena pig at 10 mg/kg, ip; format: ADME, organism-based, Cavia porcellus; design: time < 24 hr, dose 10 mg/kg, route intraperitoneal; details: guinea pig
Staphylococcus aureus [2] = test: Antibacterial activity against methicillin-resistant Staphylococcus aureus ATCC 43300 during logarithmic growth phase by macrodilution method; format: functional
[3] = Tmax in cage fluid of Albino guiena pig at 10 mg/kg, ip; format: ADME, organism-based, Cavia porcellus; design: dose 10 mg/kg, route intraperitoneal; details: guinea pig
Staphylococcus aureus [4] = test: Antibacterial activity against methicillin-resistant Staphylococcus aureus ATCC 43300 by macrodilution method; format: functional
How it was run: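 Broth macrodilution MIC in Mueller-Hinton broth per CLSI. Inoculum 1 × 10^5 to 5 × 10^5 CFU/ml. Ten twofold drug dilutions, 18 h at 37°C without shaking. MIC is the lowest concentration with no visible growth. Triplicate.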

Staphylococcus aureus [5] = test: Antibacterial activity against methicillin-resistant Staphylococcus aureus ATCC 43300 during stationary growth phase by macrodilution method; format: functional
[6] = Cmax in cage fluid of Albino guiena pig at 10 mg/kg, ip after 12 hrs; format: ADME, organism-based, Cavia porcellus, Interstitial fluid; design: dose 10 mg/kg, route intraperitoneal; details: guinea pig
[7] = Half life in cage fluid of Albino guiena pig at 10 mg/kg, ip; format: ADME, organism-based, Cavia porcellus; design: dose 10 mg/kg, route intraperitoneal; details: guinea pig, in vivo
[8] = Cmin in cage fluid of Albino guiena pig at 10 mg/kg, ip after 12 hrs; format: ADME, organism-based, Cavia porcellus; design: dose 10 mg/kg, route intraperitoneal; details: guinea pig, read-out: Cmin

Work on C[C@H]1COc2c(N3CCN(C)CC3)c(F)cc3c(=O)c(C(=O)O)cn1c23.C[C@H]1COc2c(N3CCN(C)CC3)c(F)cc3c(=O)c(C(=O)O)cn1c23.O [LEVOFLOXACIN] yielded an AUC(0-t) at 24 h [1] of 6100 ng·h/mL, an MBC (Staphylococcus aureus [2]) of 0.63 µg/mL and a Tmax [3] of 2.5 h. For the same compound, the MIC (Staphylococcus aureus [4]) was 0.16 µg/mL, the MBC (Staphylococcus aureus [5]) was > 20 µg/mL and the Cmax [6] was 1500 ng/mL. The t1/2 [7] was 4.2 h and the concentration at 12 h [8] was 300 ng/mL.
